Measurements from ChEMBL document CHEMBL1122498, “Improved delivery through biological membranes. 11. A redox chemical drug-delivery system and its use for brain-specific delivery of phenylethylamine” (1983).

Tests used:
Assay type in all cases: functional
Rattus norvegicus [1] = species on record: Rattus norvegicus; assay: In vitro facile oxidative conversion to the corresponding quaternary derivative 5a in rat brain homogenate
How it was run: (§1)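 Rat brain (2.0 g) homogenized in 10 mL phosphate buffer pH 7.4, centrifuged, heated 50 °C for 5 min, recentrifuged, and diluted to 100 mL (2%). To 10 mL was added 0.2 mL of 6.25 × 10⁻⁴ M methanolic dihydro derivative. First-order k and t1/2 derived.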

Homo sapiens [2] = species on record: Homo sapiens; assay: Half life during the site specific conversion to the quaternary derivative 5a in fresh human plasma was determined
How it was run: (§2)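 Dihydro derivative in methanol (0.2 mL of 6.25 × 10⁻⁴ M) diluted to 10 mL with 20% fresh human plasma in phosphate buffer pH 7.4. Held at 37 °C with UV scans 400–250 nm every 10 min for 2 h against a plasma/methanol reference. Oxidation to the pyridinium salt followed by loss at ~350 nm and gain at 262 nm. First-order k and t1/2 derived.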

Rattus norvegicus [3] = species on record: Rattus norvegicus; assay: Half life during the site specific conversion to the quaternary derivative 5a in rat liver homogenate was determined
How it was run: (§3)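 Sprague-Dawley rat liver (5.0 g) homogenized in 50 mL phosphate buffer pH 7.4, centrifuged, heated 50 °C for 5 min, recentrifuged, and diluted to 250 mL (2%). Dihydro derivative (0.2 mL of 6.25 × 10⁻⁴ M in methanol) diluted to 10 mL with homogenate. UV scans at 37 °C from 400 to 250 nm every 5 min for 1 h against a homogenate/methanol reference. First-order k and t1/2 derived.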

Homo sapiens [4] = species on record: Homo sapiens; assay: Half life during the site specific conversion to the quaternary derivative 5a in heparinized human whole blood was determined
Rattus norvegicus [5] = species on record: Rattus norvegicus; assay: In vitro facile oxidative conversion to the corresponding quaternary derivative 5a in rat liver homogenate; how it was run: as §3
Homo sapiens [6] = species on record: Homo sapiens; assay: In vitro facile oxidative conversion to the corresponding quaternary derivative 5a in heparinized human whole blood
Rattus norvegicus [7] = species on record: Rattus norvegicus; assay: Half life during the site specific conversion to the quaternary derivative 5a in rat brain homogenate was determined; how it was run: as §1
Homo sapiens [8] = species on record: Homo sapiens; assay: In vitro facile oxidative conversion to the corresponding quaternary derivative 5a in fresh human plasma; how it was run: as §2

SMILES	Activity (Rattus norvegicus [1])	T1/2 (Homo sapiens [2])	T1/2 (Rattus norvegicus [3])	T1/2 (Homo sapiens [4])	Activity (Rattus norvegicus [5])	Activity (Homo sapiens [6])	T1/2 (Rattus norvegicus [7])	Activity (Homo sapiens [8])
O=C(NCCc1ccccc1)C1=CN(Cc2ccccc2)C=CC1	2.1 10e-4 K s-1	156 min	15.3 min	24.4 min	7.5 10e-4 K s-1	4.74 10e-4 K s-1	55 min	0.74 10e-4 K s-1
CN1C=CCC(C(=O)NCCc2ccccc2)=C1	4.12 10e-4 K s-1	64.2 min	14.4 min	13.7 min	8.13 10e-4 K s-1	8.4 10e-4 K s-1	28.2 min	1.8 10e-4 K s-1
CCOC(=O)C1=CN(C)C=C(C(=O)NCCc2ccccc2)C1	0.174 10e-4 K s-1	–	–	70.2 min	–	1.13 10e-4 K s-1	666 min	–
CN1C=C(C(=O)NCCc2ccccc2)CC(C(=O)NCCc2ccccc2)=C1	0.084 10e-4 K s-1	–	–	234 min	–	0.494 10e-4 K s-1	1370 min	–
